Yeast fitness data for 167 variants are collected here from the RNAGym collection of RNA variant scans (doi:10.1126/science.aae0568).

Fewer inactive variants are shown than the library holds.

First the molecules themselves.
B1: tRNA (parent)
chain: GUUCCGUUGGCGUAAUGGUAACGCGUCUCCCUCCUAAGGAGAAGACUGCGGGUUCGAGUCCCGUACGGAACG

In the data set the parent is B1. In words: yeast fitness relative to wild type (ratio to wild type); higher = fitter; tRNA-Arg(CCU), competitive growth, 37 C, YPD. The method in brief: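 Variants of the tRNA-Arg(CCU) gene, chemically synthesised with a 3% per-site mutation rate at 69 sites, were placed at the native genomic locus in Saccharomyces cerevisiae. The pooled strains were competed in YPD at 37°C for 24 hours in six parallel replicates. Gene amplicons from the start population and from each end population were read by 100-nucleotide paired-end sequencing. Darwinian fitness relative to wild type came from changes in genotype frequencies; genotypes needed ≥ 100 starting reads, and estimates < 0.5 were set to 0.5.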
Regarding G38C G41C, the yeast fitness was determined as 0.614.
On to G10A G12C C31U U53C A70C, for which the yeast fitness is not above 0.5.
With C4A C5G C66U, the yeast fitness came to 0.538.
Turning to C5A U35C G44A G48C C55G A69U, the yeast fitness was 0.56.
The result for C31G U59G reads 0.734; that for G41C A70G, 0.829; that for C11A A21C U64A, 0.688.
The result for C22G C27A A65G reads not above 0.5.
With G18C G67U, the yeast fitness was determined as 0.632.
Under U28G C29A G41C A43U U47C C66G stands not above 0.5; under G56C C61A, not above 0.5.
Turning to C27U C33U A40C C55A, the yeast fitness was not above 0.5.
With C11G A21G G23C C30A, the yeast fitness worked out at 0.733.
Under G41A A65G A70G stands 0.63.
Under U16G G23A A40C C66U stands not above 0.5; under C29U A40U A57G U64C, not above 0.5; under U2C A36G, 0.907.
The result for U26A A40G C62U reads 0.567.
For the variant G25A A37C G38C C60U C62U A69U, the yeast fitness is not above 0.5.
For the variant U16G U32G C46U, the yeast fitness was not above 0.5.
Under C60G C61U stands 0.626; under C4G G17A A20C C61U, not above 0.5; under U32C G50A, 1.02.
Under G18A U53A C62G stands not above 0.5; under U7A A20G, 0.713.
Turning to U16C A21C G41A G56A, the yeast fitness is not above 0.5.
The result for C11U A20C reads 0.777; that for U16C C31A G56A A65G C66A G68C, not above 0.5.
The result for U3A C5A A65U reads not above 0.5; that for C24A G56C, 0.626; that for C5U U35C A36U G38A C46A U54C G68C, not above 0.5.
The result for U13A C31A A42G G67A A69U reads not above 0.5.
As to A14C U19C C66U, the yeast fitness is 0.722.
The result for C22U C27U G56A reads 0.51; that for U7C G10C C46U G63C, not above 0.5; that for U3A U47C G51A U53C, not above 0.5.
The result for G9C A20C C31A A57C C66A A69U reads 0.572.
Under C4U U16G A69C stands 0.645; under C31U C61U C66A, not above 0.5; under G6C U16A G23C U64A, not above 0.5.
Take G63C C66G: the yeast fitness stood at 0.709.
Regarding C33U A42C C46A, the yeast fitness was not above 0.5.
For U7A G51C, the yeast fitness turned out to be 0.553.
The result for U2A G12C C29U G51A G56A A57G G63C reads not above 0.5.
Under U2C U16A stands 0.971; under C33A U54G, 0.518; under C5U A15G G17C C66U, not above 0.5.
The result for U2C C11G C24A C55A reads 0.786; that for C11G C29U U59A A69U, not above 0.5.
Turning to A15C U47A G68U, the yeast fitness was found to be 0.57.
The result for C29A C31U A42C reads 0.576; that for C11G C24U C31G C33U A43U, not above 0.5; that for A15C G17A U28A A65U, 0.752.
Under U32C G39C C55U stands not above 0.5; under C22A C46U C49G, 0.527.
In the case of U3C C31U C49U, the yeast fitness was 0.919.
The result for U3G C30A C31G reads 0.669; that for U2C C5U A15U, 0.568.
The result for U7C A20C A69C reads 0.615.
The result for C5U G25A A69C reads 0.728; that for C11U U19C G23A G25A A43U C55U, not above 0.5; that for U7A A15U U53C, not above 0.5.
C29A G41A A43C A70C: the yeast fitness was not above 0.5.
As for C62U, the yeast fitness turned out to be 0.994.
Under A15C U28C C61G stands not above 0.5; under G6C C33A A40G A57U, not above 0.5.
In the case of G17C G23C A43U C49A C66U, the yeast fitness was 0.634.
The result for C24U G51C C55U reads not above 0.5; that for C27A C30U C33G, 0.634.
The result for C5A G17A C24U A36C reads 0.538; that for A14C U35C A57U, not above 0.5; that for A20C C24A C29U G63C, not above 0.5.
Under C5U G56C A65U A70G stands not above 0.5; under G6A G48C C66U, 0.769.
Regarding U7C G17C U19C C24G G48C G51C U53C A57U C66U, the yeast fitness was found to be 0.575.
As to C31G A42G C49G, the yeast fitness is not above 0.5.
As to U26C A43U G48C C60G, the yeast fitness was not above 0.5.
The result for A15U G38C G39A A43C U54C C60G A65C reads not above 0.5; that for C4U C55A, 0.701; that for G23C A70C, 0.73.
Take C11G G17A A20U C33G G38C: the yeast fitness is not above 0.5.
The result for C22G A36C A37C reads not above 0.5; that for C24A G39C A42G, not above 0.5.
U35A A65U: the yeast fitness came to 0.757.
Take U3G A43U: the yeast fitness was found to be 1.08.
The result for C11A C27U C33U U35C C61G A65G reads not above 0.5.
Consider U13A U28C A45U, for which the yeast fitness was 0.702.
Under C4A C5A C22A U28G C33G A57G G67C stands not above 0.5.
Under U26G C66G stands 0.677.
The result for C22U C30U A42G C61A reads 0.584; that for G10A A21G A40U, 0.558; that for C29A A36C C55U C61A, not above 0.5.
Regarding G12A U26C G58A, the yeast fitness came to 0.675.
Under U13G A14G G17A G39C stands 0.758; under G25A C61G, 0.679; under A45G A57G, 0.943.
The result for U13C A15U U16A U19A C34U G67A G68C reads not above 0.5.
Under G10C C11G C24G G67A stands not above 0.5; under G9A A15U C22A G25A G48A, not above 0.5.
On to G25C C34A C46U, for which the yeast fitness is 0.555.
Under U26C C49A stands 0.598.
For the variant G25C C33G, the yeast fitness was 0.662.
Under U2G U19A U53C G67A stands 0.563.
The result for U28G U47C reads 0.824; that for A14G G25C C31U, 0.692; that for G68U, 1.02.
For C4U C27U C29G A42C, the yeast fitness was not above 0.5.
Under C30G A43G stands 0.589; under U2G U13G A57G, 0.538.
U2C U3A U19G G44C: the yeast fitness turned out to be 0.591.
In the case of C4U A45U A69U, the yeast fitness was 0.827.
The result for C29A A36C G68A reads not above 0.5.
Under G10C A14C A15C A43U stands not above 0.5.
Under C11A C30G C31U U32C G52A stands 0.566; under A65C A69C, 0.727.
As to U3C C5U C22U A40U A43U, the yeast fitness is not above 0.5.
The result for A15C C24G A45G reads not above 0.5.
The result for C4U G48A G52C U54C reads not above 0.5; that for C5A C33G A42C, not above 0.5.
The result for A45C G50A C62U A69U reads 0.561; that for A37G C49G A57C, 0.798; that for U35C C46G, 0.906.
Turning to U26G C31U U54A, the yeast fitness is 0.569.
Under A20U G23A C34A A36U stands not above 0.5; under C22G C24A C55A, not above 0.5; under A14G C29U C31U C33U, 0.543.
Under U35G U64C A70G stands not above 0.5.
In the case of C4G G17C C22G, the yeast fitness is not above 0.5.
Regarding U35C A65G, the yeast fitness was found to be 0.945.
Under C5U C60A C62G stands not above 0.5.
The result for U2C A20U A69C reads 0.636; that for G12C C33G A37G A40C C49G, not above 0.5; that for A21U C22U C49A, 0.56.
The result for A14G G25A reads 0.856; that for A14G A40C C60G, 0.757.
For C24G C33U C60G, the yeast fitness is 0.519.
The result for G6C C31U U53C C62U reads not above 0.5; that for A21U G44A G56A, not above 0.5; that for C22G C55U A57U, not above 0.5.
As to A36C G48A C66G, the yeast fitness is not above 0.5.
The result for A36G C55G A65G reads not above 0.5; that for C34U U35C A45G U54A, 0.704; that for G25A A40C C46U A69C, 0.764.
For the variant C30A A57U C61A A69G, the yeast fitness is not above 0.5.
The result for U7G A21C G58C reads not above 0.5; that for C5A U16C U59G C66U, 0.533.
Under A20U A36G C49U A70U stands not above 0.5; under U2C G23C C31G C33U A42G G50U G52C G58C, not above 0.5.
Under A21U G39C U47A stands 0.512.
With U8G A15C G18C C49U U64A A69U, the yeast fitness is not above 0.5.
Under A14U A40G C62G stands not above 0.5.
Under C24A C33G C34U G58C stands 0.551; under U8C A43G A70C, 0.74; under G10A G17C U28C C30G C33G C61A A69U, not above 0.5.
The result for C4G C61U reads 0.935.
As to C5U U26A A43U, the yeast fitness was 0.715.
The result for C4G C5G C34G reads not above 0.5; that for C5A G17A, 0.851; that for C11A A14U C30U C33A A36U A57G, not above 0.5.
Under C33G G41C G56C G58A U59C G63C A65U stands not above 0.5; under A14C A21C C27U C62U A69C, not above 0.5; under C5G G48A C49G, 0.658.
Under A57G C61G stands 0.61; under C33U A42C A65G, 0.58.
U8A A45C: the yeast fitness was determined as 0.692.
The result for G10A A57G reads 0.852; that for A14G G23C C27A G51A, not above 0.5.
